Data taken from ChEMBL document CHEMBL5620424, “Design, synthesis and evaluation of novel 2-phenyl-3-(1H-pyrazol-4-yl)pyridine positive allosteric modulators for the M4 mAChR” (Eur J Med Chem, 2023).

What was measured:
[1] = target: T1, Muscarinic acetylcholine receptor M4 (Homo sapiens) (UniProt P08173); test: Positive allosteric modulation at human M4 mAChR expressed in Flp-In-CHO cells co-expressing CAMYEL biosensor assessed as change in maximum ACh-mediated response at 10 uM incubated for 5 mins by BRET assay relative to control; assay type: cell-based
T1 sequence (whole entry): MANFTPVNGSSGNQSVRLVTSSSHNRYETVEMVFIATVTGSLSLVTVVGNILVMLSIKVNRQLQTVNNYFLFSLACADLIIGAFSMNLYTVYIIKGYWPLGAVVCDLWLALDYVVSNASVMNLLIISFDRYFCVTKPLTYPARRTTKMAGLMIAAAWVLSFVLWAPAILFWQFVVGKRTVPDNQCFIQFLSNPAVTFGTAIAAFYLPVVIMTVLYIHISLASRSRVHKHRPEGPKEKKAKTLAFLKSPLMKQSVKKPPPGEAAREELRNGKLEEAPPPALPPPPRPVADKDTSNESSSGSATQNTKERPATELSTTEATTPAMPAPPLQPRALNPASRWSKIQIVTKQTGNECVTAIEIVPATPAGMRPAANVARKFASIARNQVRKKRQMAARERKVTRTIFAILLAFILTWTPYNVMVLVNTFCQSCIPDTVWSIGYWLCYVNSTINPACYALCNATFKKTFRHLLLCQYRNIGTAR
Procedure, shortened: (§1)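 FlpInCHO cells stably expressing human M4 mAChR, transiently transfected with CAMYEL cAMP BRET biosensor (60 ng/well, PEI), assayed 48 h later in HBSS pH 7.4. Full ACh concentration-response curve alone or with modulator at 1 or 10 μM, co-added with coelenterazine h (5 μM), 5 min, 37 °C. Three-parameter logistic fit; ACh curve values subtracted from ACh+modulator values. Δbaseline and ΔEmax given as % of maximal ACh response without modulator. 4 experiments in duplicate, SEM pooled.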

[2] = target: T1, Muscarinic acetylcholine receptor M4 (Homo sapiens); test: […] human M4 mAChR expressed in Flp-In-CHO cells co-expressing CAMYEL biosensor assessed as change in baseline response at 10 uM incubated for 5 mins by BRET assay relative to control; assay type: cell-based; procedure, shortened: as §1
[3] = target: T1, Muscarinic acetylcholine receptor M4 (Homo sapiens); test: Positive allosteric modulation at human M4 mAChR expressed in Flp-In-CHO cells co-expressing CAMYEL biosensor assessed as change in ACh-mediated response incubated for 5 mins by BRET assay; assay type: cell-based; conditions: filed as positive allosteric modulator; procedure, shortened: as §1
[4] = target: T1, Muscarinic acetylcholine receptor M4 (Homo sapiens); test: Positive allosteric modulation at Rluc-tagged human M4 mAChR expressed in Flp-In-CHO cells co-expressing eYFP-tagged beta-arrestin 2 assessed as ACh-mediated beta-arrestin 2 recruitment co-operativity (log alpha beta) incubated for 5 mins by luminometry; assay type: cell-based; conditions: filed as positive allosteric modulator
Procedure, shortened: (§2)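 FlpInCHO cells co-transfected with human M4-Rluc8 (20 ng/well) and β-arrestin-2-eYFP (80 ng/well) using PEI, assayed after 48 h. Coelenterazine h (5 μM) preincubated 5 min, then ACh plus modulator ranges for 5 min at 37 °C; BRET at 475/535 nm. Fit to simplified operational model with slope 1 and KB fixed from binding. 4–5 experiments in duplicate.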

[5] = target: T1, Muscarinic acetylcholine receptor M4 (Homo sapiens); test: Displacement of 3[H]-NMS from human M4 mAChR expressed in Flp-In-CHO cells assessed as binding co-operativity (log alpha) incubated for 6 hrs in presence of ACh by microbeta2 plate reader assay; assay type: cell-based; conditions: filed as positive allosteric modulator
Procedure, shortened: (§3)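 Intact FlpInCHO-hM4 cells, 20,000/well grown overnight, in HBSS pH 7.4 with [3H]-NMS 0.5 nM, ACh (0.01 μM–10 mM) and modulator (0.1–10 μM), shaken 6 h at room temperature. Washed with ice-cold 0.9% NaCl, then scintillation counting. Nonspecific binding defined with 10 μM atropine. pKB and log α(ACh) from global fit to allosteric ternary complex model, with log α′(NMS) fixed at –3 under strong negative cooperativity. 4–5 experiments in duplicate.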

[6] = target: T1, Muscarinic acetylcholine receptor M4 (Homo sapiens); test: Positive allosteric modulation at Rluc-tagged human M4 mAChR expressed in Flp-In-CHO cells co-expressing eYFP-tagged beta-arrestin 2 assessed as efficacy of ACh-mediated beta-arrestin 2 recruitment (log tau B) incubated for 5 mins by luminometry; assay type: cell-based; conditions: filed as positive allosteric modulator; procedure, shortened: as §2
[7] = target: T1, Muscarinic acetylcholine receptor M4 (Homo sapiens); test: Positive allosteric modulation at human M4 mAChR expressed in Flp-In-CHO cells co-expressing CAMYEL biosensor assessed as ACh-mediated cAMP signalling co-operativity (log alpha beta) incubated for 5 mins by BRET assay; assay type: functional, cell-based; conditions: filed as positive allosteric modulator
Procedure, shortened: (§4)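 CAMYEL-transfected FlpInCHO-hM4 cells (48 h post-transfection) given ACh and modulator concentration ranges in full interaction design, 5 min at 37 °C; BRET read with coelenterazine h. Fit to complete operational model of allosterism and agonism with ACh KA and modulator KB fixed from binding assays. Gives log τB and log αβ. 4–5 experiments in duplicate.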

[8] = target: T1, Muscarinic acetylcholine receptor M4 (Homo sapiens); test: Positive allosteric modulation at human M4 mAChR expressed in Flp-In-CHO cells co-expressing CAMYEL biosensor assessed as efficacy of ACh-mediated cAMP signalling (log tau B) incubated for 5 mins by BRET assay; assay type: functional, cell-based; conditions: filed as positive allosteric modulator; procedure, shortened: as §4
[9] = target: T1, Muscarinic acetylcholine receptor M4 (Homo sapiens); test: Displacement of 3[H]-NMS from human M4 mAChR expressed in Flp-In-CHO cells assessed as binding constant incubated for 6 hrs by microbeta2 plate reader assay; assay type: cell-based; conditions: filed as positive allosteric modulator; procedure, shortened: as §3
[10] = filed as positive allosteric modulator

Row | Emax [1, 10] | Activity [2, 10] | deltapEC50 [3] | Activity [2] | log(activity) [4] | log(activity) [5] | log(activity) [6] | log(activity) [7] | log(activity) [8] | pKb [9] | Emax [1] | Structure (SMILES)
1 | 65.6% | 77.3% | 1.33 |  |  |  |  |  |  |  |  | Cc1ccc(-c2cnn(CC3CCCC3)c2)c(-c2cccc(C(N)=O)c2)n1
2 | 84.8% | 108% | 1.36 |  |  |  |  |  |  |  |  | Cc1ccc(-c2cnn(CC(C)C)c2)c(-c2ccc3c(c2)C(=O)N(C)C3)n1
3 | 41.6% |  | 0.88 | 13% | 2.09 | 2.18 | 0.51 | 2.47 | -0.81 | 5.33 |  | CN1Cc2ccc(-c3ncccc3-c3cnn(CC4CCCC4)c3)cc2C1=O
4 | 80.6% | 88.1% | 1.31 |  |  |  |  |  |  |  |  | Cc1ccc(-c2cnn(CC3CCCC3)c2)c(-c2ccc(N)cc2)n1
5 |  |  | 1.07 | 20% |  |  |  |  |  |  | 11.8% | Cc1ccc(-c2cn(CC3CCCC3)nn2)c(-c2ccc3c(c2)C(=O)N(C)C3)n1
6 | 63.8% | 77.1% | 1.87 |  |  |  |  |  |  |  |  | Cc1ccc(-c2cnn(Cc3ccccc3)c2)c(-c2ccc3c(c2)C(=O)N(C)C3)n1
7 | 56.8% | 47.2% | 0.17 |  |  |  |  |  |  |  |  | CN1Cc2ccc(-c3cnccc3-c3cnn(CC4CCCC4)c3)cc2C1=O
8 |  |  | 1.15 | 32.1% | 1.87 | 1.98 | 0.87 | 2.46 | 0.04 | 4.68 | 21.8% | Cc1ccc(-c2cnn(CC3CCCC3)c2)c(-c2ccccc2)n1
9 | 69.6% | 102% | 1.64 |  | 1.29 | 1.95 | 0.64 | 2.22 | -0.54 | 5.84 |  | Cc1ccc(-c2cnn(CC3CC3)c2)c(-c2ccc3c(c2)C(=O)N(C)C3)n1
10 | 47.1% | 86.7% | 1.16 |  |  |  |  |  |  |  |  | Cc1ccc(-c2cnn(CC3CCOCC3)c2)c(-c2ccc3c(c2)C(=O)N(C)C3)n1
11 |  | 48.5% | -0.34 |  | 0.94 | 1.41 | 0.07 | 1.81 | -0.74 | 4.55 | 35.1% | CN1Cc2ccc(-c3nccnc3-c3cnn(CC4CCCC4)c3)cc2C1=O
12 | 73.3% | 89.7% | 2.57 |  |  |  |  |  |  |  |  | Cc1ccc(-c2cnn(CC3CCCC3)c2)c(-c2ccc3c(c2)C(=O)NC3)n1
13 |  |  | 1.24 | 18.6% |  |  |  |  |  |  | 39% | Cc1ccc(-c2cnn(CC3CCCC3)c2)c(-c2ccc3c(c2)NC(=O)C3)n1
14 | 97.7% |  | 0.25 | 33.2% | 1.06 | 1.47 | -0.83 | 2.03 | -0.58 | 4.49 |  | Cc1ccc(-c2cnn(CC3CCCC3)c2)c(-c2cccc(C(=O)N(C)C)c2)n1
15 |  |  | 1.06 | 24.5% |  |  |  |  |  |  | 13.9% | Cc1ccc(-n2cc(CC3CCCC3)nn2)c(-c2ccc3c(c2)C(=O)N(C)C3)n1
16 | 61.3% | 78.2% | 1.99 |  |  |  |  |  |  |  |  | CNC(=O)c1cccc(-c2nc(C)ccc2-c2cnn(CC3CCCC3)c2)c1
17 | 52.5% |  | 0.6 | 5.53% |  |  |  |  |  |  |  | Cc1ccc(-c2cnn(CC3CCN(C(=O)OC(C)(C)C)CC3)c2)c(-c2ccc3c(c2)C(=O)N(C)C3)n1
18 |  |  | 0.57 | 13.7% |  |  |  |  |  |  | 27% | Cc1ccc(-c2cnn(C)c2)c(-c2ccc3c(c2)C(=O)N(C)C3)n1
19 | 66.6% | 90.6% | 1.49 |  |  |  |  |  |  |  |  | CN1Cc2ccc(-c3ccncc3-c3cnn(CC4CCCC4)c3)cc2C1=O
20 | 53.5% | 51.7% | 1.35 |  |  |  |  |  |  |  |  | Cc1ccc(-c2cnn(CC3CCCC3)c2)c(-c2cccc(N)c2)n1
21 | 63.9% | 106% | 0.73 |  | 1.1 | 1.92 | 0.56 | 2.01 | -0.88 | 6.11 |  | Cc1ccc(-c2cnn(CC3CCCCC3)c2)c(-c2ccc3c(c2)C(=O)N(C)C3)n1
22 | 57.7% | 52.2% | 1.63 |  |  |  |  |  |  |  |  | CC(=O)Nc1cccc(-c2nc(C)ccc2-c2cnn(CC3CCCC3)c2)c1
23 |  |  | 0.58 | 4.76% |  |  |  |  |  |  | 3.58% | Cc1ccc(-c2ccc3c(c2)C(=O)N(C)C3)c(-c2cnn(CC3CCOCC3)c2)n1
24 | 74% | 124% | 1.05 |  |  |  |  |  |  |  |  | Cc1ccc(-c2cnn(CC3CCC3)c2)c(-c2ccc3c(c2)C(=O)N(C)C3)n1
25 |  |  | 0.63 | 6.49% |  |  |  |  |  |  | 25.6% | CN1Cc2ccc(-c3ccccc3-c3cnn(CC4CCCC4)c3)cc2C1=O
26 | 50.5% | 83.3% | 2.11 |  |  |  |  |  |  |  |  | CCCN1Cc2ccc(-c3nc(C)ccc3-c3cnn(CC4CCCC4)c3)cc2C1=O
